Measurements published in ChEMBL document CHEMBL1131137, “New platelet fibrinogen receptor glycoprotein IIb-IIIa antagonists: orally active series of N-alkylated amidines with a 6,6-bicyclic template” (J Med Chem, 1998).
In brackets after ≈: the same amount, converted by molar mass.

Key:
[1] = Concentration in plasma 1 hr after oral administration; type: ADME, cell-free; details: read-out: Plasma level
Method in brief: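 Male guinea pigs starved overnight, given prodrug orally at 37 μmol/kg in saline with 0.5% Tween 80. PPP taken 1 h post-dose under pentobarbital. Bioassay: treated PPP diluted with donor PPP, mixed with donor PRP, and aggregation to 5 μM ADP read against a standard curve of PPP spiked with the active acid.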

[2] = Solubility in saline.; type: physicochemical; details: read-out: S
Method in brief: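 Solubility in saline determined by UV spectrophotometry.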

Cavia porcellus [3] = test: Inhibition of ex vivo platelet aggregation induced by 5 uM Adenosine diphosphate (ADP) 1 hour after oral administration.; type: functional
Method in brief: (§1)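 Fasted male guinea pigs dosed orally at 37 μmol/kg in saline with 0.5% Tween 80, then anesthetized with pentobarbital at 1 h and bled. PRP adjusted to 3.0 × 10⁸/mL, preincubated 2 min, and aggregated with ADP (final 5 μM). Inhibition relative to three vehicle-treated controls per experiment; mean of three animals.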

Cavia porcellus [4] = species on record: Cavia porcellus; test: In vitro inhibition of guinea pig Platelet-rich plasma (PRP) aggregation induced by 5 uM ADP; type: functional
[5] = biological target: Integrin alpha-IIb/beta-3 (Homo sapiens, UniProt P05106+P08514); test: Inhibition of Fibrinogen binding to Immobilized Human Fibrinogen Receptor.; type: protein-complex assay
Chain of Integrin alpha-IIb/beta-3 (P05106 27-788 limits assumed): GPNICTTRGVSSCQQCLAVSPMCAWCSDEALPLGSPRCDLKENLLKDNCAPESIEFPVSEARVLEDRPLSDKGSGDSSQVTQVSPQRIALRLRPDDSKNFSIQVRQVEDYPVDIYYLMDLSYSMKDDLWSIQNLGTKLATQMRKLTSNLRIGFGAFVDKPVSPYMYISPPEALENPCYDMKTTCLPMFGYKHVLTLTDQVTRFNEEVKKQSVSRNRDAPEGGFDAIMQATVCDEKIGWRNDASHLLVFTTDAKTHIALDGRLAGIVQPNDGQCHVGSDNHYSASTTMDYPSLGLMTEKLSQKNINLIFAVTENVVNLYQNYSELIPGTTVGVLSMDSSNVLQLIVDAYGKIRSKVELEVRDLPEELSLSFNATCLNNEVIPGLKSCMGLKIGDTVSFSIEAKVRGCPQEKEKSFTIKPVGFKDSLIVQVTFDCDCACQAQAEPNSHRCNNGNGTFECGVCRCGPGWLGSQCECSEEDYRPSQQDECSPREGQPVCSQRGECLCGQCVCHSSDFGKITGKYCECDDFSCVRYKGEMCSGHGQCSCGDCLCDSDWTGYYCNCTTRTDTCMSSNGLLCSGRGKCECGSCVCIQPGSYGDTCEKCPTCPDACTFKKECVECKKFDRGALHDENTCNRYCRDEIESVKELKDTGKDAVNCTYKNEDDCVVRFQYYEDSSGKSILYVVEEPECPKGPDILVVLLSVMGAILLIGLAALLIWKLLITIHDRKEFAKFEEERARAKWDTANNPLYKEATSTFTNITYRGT
Chain of Integrin alpha-IIb/beta-3 (P08514 32-887 limits assumed): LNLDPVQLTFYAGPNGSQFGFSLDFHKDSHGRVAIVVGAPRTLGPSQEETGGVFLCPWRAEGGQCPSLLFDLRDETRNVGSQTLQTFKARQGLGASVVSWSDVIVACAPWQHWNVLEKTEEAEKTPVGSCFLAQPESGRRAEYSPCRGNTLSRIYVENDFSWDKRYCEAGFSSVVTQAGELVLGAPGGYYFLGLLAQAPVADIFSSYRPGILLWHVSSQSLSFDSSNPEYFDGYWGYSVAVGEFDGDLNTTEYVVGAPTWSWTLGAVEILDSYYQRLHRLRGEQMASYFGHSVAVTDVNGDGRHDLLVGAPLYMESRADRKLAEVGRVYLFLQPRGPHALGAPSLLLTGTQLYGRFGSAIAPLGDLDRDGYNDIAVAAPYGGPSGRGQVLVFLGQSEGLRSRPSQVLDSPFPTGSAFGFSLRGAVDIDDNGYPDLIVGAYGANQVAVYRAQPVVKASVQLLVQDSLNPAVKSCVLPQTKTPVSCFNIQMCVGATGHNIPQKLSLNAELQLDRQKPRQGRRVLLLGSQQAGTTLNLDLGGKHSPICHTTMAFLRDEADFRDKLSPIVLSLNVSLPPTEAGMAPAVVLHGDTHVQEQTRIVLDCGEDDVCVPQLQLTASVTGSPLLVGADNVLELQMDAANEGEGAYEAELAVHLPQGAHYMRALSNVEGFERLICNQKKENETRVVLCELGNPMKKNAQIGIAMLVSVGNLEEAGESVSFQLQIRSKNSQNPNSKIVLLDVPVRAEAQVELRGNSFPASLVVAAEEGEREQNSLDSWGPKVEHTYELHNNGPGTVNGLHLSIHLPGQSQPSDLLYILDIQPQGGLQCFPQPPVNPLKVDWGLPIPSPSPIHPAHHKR
Chain of Integrin alpha-IIb/beta-3 (P08514 891-1039 limits assumed): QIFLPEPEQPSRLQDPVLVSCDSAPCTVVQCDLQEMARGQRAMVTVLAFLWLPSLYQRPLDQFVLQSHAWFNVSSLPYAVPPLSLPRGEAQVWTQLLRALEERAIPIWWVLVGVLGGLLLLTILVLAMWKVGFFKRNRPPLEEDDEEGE
Method in brief: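 Human platelet GPIIb-IIIa purified (ConA-, heparin-Sepharose, Sephacryl S-300) and coated at 1.5 μg/mL in TBS with 0.0005% Triton, 24 h at 4 °C, then blocked with 3.5% BSA. Compound plus biotinylated fibrinogen (2 μg/mL before 1:1 mixing) incubated 24 h at room temperature. Detection by peroxidase-streptavidin and o-phenylenediamine, A490.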

Homo sapiens = species on record: Homo sapiens; test: In vitro inhibition of human Platelet-rich plasma (PRP) aggregation induced by 5 uM ADP; type: functional
Method in brief: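 PRP prepared by 120g 15-min spin of citrated venous blood (3.8% citrate, 1:9) from anesthetized male guinea pigs or male human volunteers, adjusted to 2.5–3.0 × 10⁸ platelets/mL with PPP. PRP warmed 2 min at 37 °C, compound or vehicle added, then 2 min later ADP (final 5 μM). Maximum aggregation compared with control; IC50 estimated.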

Cavia porcellus [6] = test: Inhibition of ex vivo platelet aggregation induced by 5 uM Adenosine diphosphate (ADP) 1 hour after oral administration at the dose of 37umol/kg; type: functional; method in brief: as §1

Structure (SMILES)	IC50 (Cavia porcellus [4])	IC50 [5]	IC50 (Homo sapiens)	further results
C#CCNC(=N)c1ccc(C(=O)Nc2ccc3c(c2)CC(CC(=O)OCC)CO3)cc1 (stereo not drawn)				concentration at 1 h [1]: 3800 nM; solubility [2]: 106000 µg/mL (≈ 253000 µM); Inhibition (Cavia porcellus [3]): 99%
C=CCNC(=N)c1ccc(C(=O)Nc2ccc3c(c2)CC(CC(=O)OCC)CC3)cc1 (stereo not drawn)				concentration at 1 h [1]: 380 nM; Inhibition (Cavia porcellus [3]): 21%
N=C(N)c1ccc(/C=C/c2ccc3c(c2)CC(CC(=O)O)CC3)cc1 (stereo not drawn)	5 µM			
N=C(c1ccc(C(=O)Nc2ccc3c(c2)CC(CC(=O)O)CO3)cc1)N1CCOCC1 (stereo not drawn)	0.23 µM	0.098 nM	0.066 µM	
CCC/N=C(\N)c1ccc(C(=O)Nc2ccc3c(c2)CC(CC(=O)OCC)CC3)cc1 (stereo not drawn)				concentration at 1 h [1]: < 180 nM; Inhibition (Cavia porcellus [3]): 3%
CCCNC(=N)c1ccc(C(=O)Nc2ccc3c(c2)CC(CC(=O)O)CC3)cc1 (stereo not drawn)	0.17 µM	0.13 nM	0.068 µM	
C#CCNC(=N)c1ccc(C(=O)Nc2ccc3c(c2)CC(CC(=O)O)CO3)cc1 (stereo not drawn)	0.35 µM	0.13 nM	0.078 µM	
CCOC(=O)CC1COc2ccc(NC(=O)c3ccc(C(=N)N4CCOCC4)cc3)cc2C1 (stereo not drawn)				concentration at 1 h [1]: 8400 nM; solubility [2]: > 200000 µg/mL; Inhibition (Cavia porcellus [3]): 99%
N=C(c1ccc(C(=O)Nc2ccc3c(c2)CC(CC(=O)O)CC3)cc1)N1CCOCC1 (stereo not drawn)	0.19 µM	0.15 nM	0.08 µM	
C#CCNC(=N)c1ccc(C(=O)Nc2ccc3c(c2)CC(CC(=O)OCC)CC3)cc1 (stereo not drawn)				concentration at 1 h [1]: 1000 nM; solubility [2]: 1500 µg/mL (≈ 3590 µM); Inhibition (Cavia porcellus [3]): 99%
N=C(N)c1ccc(C(=O)Nc2ccc3c(c2)CN(CC(=O)O)CC3)cc1	6.6 µM		0.29 µM	
N=C(N)c1ccc(C(=O)Nc2ccc3c(c2)CC(CC(=O)O)CC3)cc1 (stereo not drawn)	0.37 µM	0.12 nM	0.057 µM	inhibition in vivo at 37 µmol/kg (Cavia porcellus [6]): 8%
CCOC(=O)CC1CCc2ccc(NC(=O)c3ccc(C(=N)N)cc3)cc2C1 (stereo not drawn)				solubility [2]: 260 µg/mL (≈ 685 µM); inhibition in vivo at 37 µmol/kg (Cavia porcellus [6]): 41%
CCOC(=O)CC1CCc2ccc(NC(=O)c3ccc(C(=N)NCc4ccco4)cc3)cc2C1 (stereo not drawn)				concentration at 1 h [1]: 850 nM; solubility [2]: 1060 µg/mL (≈ 2310 µM); Inhibition (Cavia porcellus [3]): 91%
CN(C(=O)c1ccc(C(=N)N)cc1)c1ccc2c(c1)CC(CC(=O)O)CC2 (stereo not drawn)	1.8 µM		0.2 µM	
CCOC(=O)CC1COc2ccc(NC(=O)c3ccc(C(=N)N)cc3)cc2C1 (stereo not drawn)				solubility [2]: 410 µg/mL (≈ 1070 µM); inhibition in vivo at 37 µmol/kg (Cavia porcellus [6]): 40%
CCOC(=O)CC1CCc2ccc(NC(=O)c3ccc(C(=N)N4CCOCC4)cc3)cc2C1 (stereo not drawn)				concentration at 1 h [1]: 7300 nM; solubility [2]: > 200000 µg/mL; Inhibition (Cavia porcellus [3]): 98%

Second part, led by results:

IC50 (Cavia porcellus [4])	IC50 [5]	IC50 (Homo sapiens)	Structure (SMILES)	further results
0.62 µM	0.2 nM		NC(=NCc1ccco1)c1ccc(C(=O)Nc2ccc3c(c2)CC(CC(=O)O)CC3)cc1 (stereo not drawn)	
	0.073 nM	0.049 µM	N=C(N)c1ccc(C(=O)Nc2ccc3c(c2)CC(CC(=O)O)CO3)cc1 (stereo not drawn)	
0.3 µM	0.16 nM	0.1 µM	C#CC/N=C(\N)c1ccc(C(=O)Nc2ccc3c(c2)CC(CC(=O)O)CC3)cc1 (stereo not drawn)	
> 1000 µM			N=C(N)c1ccc(COc2ccc3ccc(CC(=O)O)cc3c2)cc1	
		1.5 µM	N=C(N)c1ccc(COc2ccc3c(c2)CC(CC(=O)O)CC3)cc1 (stereo not drawn)	
0.49 µM	0.26 nM		C=CCNC(=N)c1ccc(C(=O)Nc2ccc3c(c2)CC(CC(=O)O)CC3)cc1 (stereo not drawn)	
0.11 µM	0.12 nM	0.035 µM	N=C(c1ccc(C(=O)Nc2ccc3c(c2)C[C@@H](CC(=O)O)CO3)cc1)N1CCOCC1	
		0.37 µM	N=C(N)c1ccc(CCc2ccc3c(c2)CC(CC(=O)O)CC3)cc1 (stereo not drawn)	
	2.6 nM	0.36 µM	N=C(c1ccc(C(=O)Nc2ccc3c(c2)C[C@H](CC(=O)O)CO3)cc1)N1CCOCC1	
0.23 µM		0.046 µM	N=C(N)c1ccc(NC(=O)c2ccc3c(c2)CC(CC(=O)O)CC3)cc1 (stereo not drawn)	
